Reference: ChEMBL document CHEMBL2439996, “Phenyl substituted 3-hydroxypyridin-2(1H)-ones: inhibitors of influenza A endonuclease” (Bioorg Med Chem, 2013)

Legend:
[1] = test system: HEK293; assay: Cytotoxicity against human HEK293 cells after 4 days by MTT assay; assay type: cell-based; settings: HEK293, 96 h
In short: (§1)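 MTT microtiter assay; cells kept at 37 °C, 5% CO2 in DMEM with regular passage. Wells seeded with 3,000 cells each, exposed continuously for four days to varying drug concentrations in triplicate, with a drug-free control. MTT read at end of day 4 to give IC50.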

[2] = test system: MDCK; assay: Cytotoxicity against MDCK cells after 4 days by MTT assay; assay type: cell-based; settings: Canis lupus familiaris, 96 h; in short: as §1
[3] = Inhibition of endonuclease activity of Influenza A virus H1N1 RNA-dependent RNA polymerase expressed in Escherichia coli BL21 using 6FAM-TGGCAATATCAGCTCCACA-MGBNFQ as substrate after 5 to 240 mins by fluorescence assay
In short: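 PA_N (pandemic H1N1 endonuclease, residues 1-204, His-tag removed, SEC-purified). Inhibitor serially diluted, DMSO at most 2.5% (v/v). Ex 488/em 518 read at 5, 120, 240 min at 37 °C. IC50 by nonlinear regression of fluorescence change, mean of triplicates ± SEM.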

O=c1[nH]ccc(-c2ccc(F)cc2)c1O
IC50 [1]: > 100 µM
IC50 [2]: > 100 µM
IC50 [3]: > 200 µM

O=c1[nH]cc(-c2ccccc2)cc1O
IC50 [1]: ≥ 28 µM
IC50 [2]: 80 µM
IC50 [3]: 2.1 µM

O=c1[nH]cc(-c2ccc(F)cc2)cc1O
IC50 [1]: > 100 µM
IC50 [2]: > 100 µM
IC50 [3]: 0.73 µM

N#Cc1ccc(-c2c[nH]c(=O)c(O)c2)cc1
IC50 [1]: > 100 µM
IC50 [2]: > 100 µM
IC50 [3]: 3.83 µM

O=c1[nH]cc(-c2ccc(-c3nnn[nH]3)cc2)cc1O
IC50 [1]: 80 µM
IC50 [2]: > 100 µM
IC50 [3]: 0.368 µM

O=c1[nH]c(-c2ccccc2)ccc1O
IC50 [1]: ≥ 28 µM
IC50 [2]: 60 µM
IC50 [3]: 0.87 µM

O=c1[nH]c(-c2ccc(F)cc2)ccc1O
IC50 [1]: > 100 µM
IC50 [2]: > 100 µM
IC50 [3]: 0.43 µM

N#Cc1ccc(-c2ccc(O)c(=O)[nH]2)cc1
IC50 [1]: ≥ 28 µM
IC50 [2]: > 100 µM
IC50 [3]: 0.802 µM

O=c1[nH]c(-c2ccc(-c3nnn[nH]3)cc2)ccc1O
IC50 [1]: ≥ 28 µM
IC50 [2]: > 100 µM
IC50 [3]: 0.085 µM

O=c1[nH]c(-c2ccccc2)c(-c2ccccc2)cc1O
IC50 [1]: ≥ 28 µM
IC50 [2]: > 100 µM
IC50 [3]: 0.047 µM

O=c1[nH]c(-c2ccc(F)cc2)c(-c2ccc(F)cc2)cc1O
IC50 [1]: > 100 µM
IC50 [2]: > 100 µM

N#Cc1ccc(-c2cc(O)c(=O)[nH]c2-c2ccc(C#N)cc2)cc1
IC50 [1]: ≥ 28 µM
IC50 [2]: 40 µM
IC50 [3]: 0.103 µM

O=c1[nH]c(-c2ccc(-c3nnn[nH]3)cc2)c(-c2ccc(-c3nnn[nH]3)cc2)cc1O
IC50 [1]: > 100 µM
IC50 [2]: > 100 µM
IC50 [3]: 0.285 µM

O=c1[nH]ccc(-c2ccccc2)c1O
IC50 [1]: > 100 µM
IC50 [2]: > 100 µM
IC50 [3]: 35 µM
